According to ChEMBL document CHEMBL2346534, “Design, synthesis and in vitro anti-proliferative activity of 4,6-quinazolinediamines as potent EGFR-TK inhibitors” (Eur J Med Chem, 2013):

Assays:
Type in all cases: functional
[1] = test system: OVCAR-3; test: Cytotoxicity against human OVCAR3 cells after 48 hrs by SRB assay; conditions: OVCAR-3, 48 h
How it was run: (§1)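 NCI 60-panel five-dose screen. Cells in RPMI 1640 with 5% FBS and 2 mM L-glutamine are plated at 5000–40,000 cells/well by doubling time and preincubated 24 h at 37 °C in 5% CO2. Drug in DMSO is tested at 0.01, 0.1, 1, 10 and 100 μM for 48 h. Cells are TCA-fixed, stained with SRB and read at 515 nm. GI50 is the concentration giving 50% reduction in net protein increase relative to time-zero and control plates.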

[2] = test system: BT-549; test: Cytotoxicity against human BT549 cells after 48 hrs by SRB assay; conditions: BT-549, 48 h
How it was run: (§2)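 NCI 60-panel five-dose screen. Cells in RPMI 1640 with 5% FBS and 2 mM L-glutamine, plated at 5000–40,000 cells/well by doubling time, preincubated 24 h at 37 °C/5% CO2. Drug from DMSO stock added at 0.01, 0.1, 1, 10 and 100 µM, then 48 h. TCA fixation, SRB stain, absorbance at 515 nm, time-zero plates included. GI50 = 50% reduction in net protein increase versus control.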

[3] = test system: SF-268; test: Cytotoxicity against human SF268 cells after 48 hrs by SRB assay; conditions: SF-268, 48 h; how it was run: as §1
[4] = test system: OVCAR-4; test: Cytotoxicity against human OVCAR4 cells after 48 hrs by SRB assay; conditions: OVCAR-4, 48 h; how it was run: as §1
[5] = test system: HCC 2998; test: Cytotoxicity against human HCC2998 cells after 48 hrs by SRB assay; conditions: HCC 2998, 48 h; how it was run: as §2
[6] = test system: SK-MEL-2; test: Cytotoxicity against human SK-MEL-2 cells after 48 hrs by SRB assay; conditions: SK-MEL-2, 48 h; how it was run: as §1
[7] = test system: MDA-MB-435; test: Cytotoxicity against human MDA-MB-435 cells after 48 hrs by SRB assay; conditions: MDA-MB-435, 48 h; how it was run: as §2
[8] = test system: MOLT-4; test: Cytotoxicity against human MOLT4 cells after 48 hrs by SRB assay; conditions: MOLT-4, 48 h; how it was run: as §1
[9] = test system: SF-539; test: Cytotoxicity against human SF539 cells after 48 hrs by SRB assay; conditions: SF-539, 48 h; how it was run: as §1
[10] = test system: UACC-62; test: Cytotoxicity against human UACC62 cells after 48 hrs by SRB assay; conditions: UACC-62, 48 h
How it was run: (§3)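 NCI 60 five-dose screen. Cells in RPMI 1640 with 5% FBS and 2 mM L-glutamine, plated at 5000–40,000 cells/well by doubling time, pre-incubated 24 h at 37 °C, 5% CO2. Time-zero plates TCA-fixed at drug addition. Final concentrations 0.01, 0.1, 1, 10 and 100 µM (DMSO stock), 48 h exposure. TCA fixation, 0.4% SRB stain, absorbance 515 nm. GI50 from [(Ti−Tz)/(C−Tz)]×100 = 50.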

[11] = test system: U-251; test: Cytotoxicity against human U251 cells after 48 hrs by SRB assay; conditions: U-251, 48 h; how it was run: as §3
[12] = test system: M14; test: Cytotoxicity against human M14 cells after 48 hrs by SRB assay; conditions: M14, 48 h; how it was run: as §2
[13] = test system: SW-620; test: Cytotoxicity against human SW620 cells after 48 hrs by SRB assay; conditions: SW-620, 48 h; how it was run: as §3
[14] = test system: CCRF-CEM; test: Cytotoxicity against human CCRF-CEM cells after 48 hrs by SRB assay; how it was run: as §2
[15] = test system: NCI-H226; test: Cytotoxicity against human NCI-H226 cells after 48 hrs by SRB assay; conditions: NCI-H226, 48 h; how it was run: as §1
[16] = test system: DU-145; test: Cytotoxicity against human DU145 cells after 48 hrs by SRB assay; conditions: DU-145, 48 h; how it was run: as §2
[17] = test system: HL-60(TB); test: Cytotoxicity against human HL-60(TB) cells after 48 hrs by SRB assay; conditions: HL-60, 48 h
How it was run: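 NCI 60-panel five-dose screen. Cells were grown in RPMI 1640 with 5% FBS and 2 mM L-glutamine and preincubated 24 h before dosing. Compound from DMSO stock was given at five 10-fold concentrations for 48 h at 37 °C, 5% CO2. Suspension cells were fixed with TCA (final 16%), SRB-stained, and read at 515 nm. GI50, TGI and LC50 came from time-zero, control and treated absorbances.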

[18] = test system: SK-MEL-5; test: Cytotoxicity against human SK-MEL-5 cells after 48 hrs by SRB assay; conditions: SK-MEL-5, 48 h; how it was run: as §1
[19] = test system: NCI-H460; test: Cytotoxicity against human NCI-H460 cells after 48 hrs by SRB assay; conditions: NCI-H460, 48 h; how it was run: as §1
[20] = test system: KM12; test: Cytotoxicity against human KM12 cells after 48 hrs by SRB assay; conditions: KM12, 48 h; how it was run: as §2
[21] = test system: SK-OV-3; test: Cytotoxicity against human SKOV3 cells after 48 hrs by SRB assay; conditions: SK-OV-3, 48 h; how it was run: as §1
[22] = test system: IGROV-1; test: Cytotoxicity against human IGROV1 cells after 48 hrs by SRB assay; conditions: IGROV-1, 48 h; how it was run: as §2
[23] = test system: OVCAR-8; test: Cytotoxicity against human OVCAR8 cells after 48 hrs by SRB assay; conditions: OVCAR-8, 48 h; how it was run: as §1
[24] = test system: HT-29; test: Cytotoxicity against human HT-29 cells after 48 hrs by SRB assay; conditions: HT-29, 48 h; how it was run: as §2
[25] = test system: A549; test: Cytotoxicity against human A549/ATCC cells after 48 hrs by SRB assay; conditions: A549, 48 h; how it was run: as §2
[26] = read-out: LC50 (the source's name)

NC(=O)Nc1ccc2ncnc(Nc3ccc(Cl)cc3)c2c1
GI50 [1]: 8.36 µM
TGI [1]: 69.5 µM
CC50 [1, 26]: > 100 µM
GI50 [2]: 18.2 µM
TGI [2]: 79.3 µM
CC50 [2, 26]: > 100 µM
GI50 [3]: 17.1 µM
TGI [3]: > 100 µM
CC50 [3, 26]: > 100 µM
GI50 [4]: 9.14 µM
TGI [4]: > 100 µM
CC50 [4, 26]: > 100 µM
GI50 [5]: 37.6 µM
TGI [5]: > 100 µM
CC50 [5, 26]: > 100 µM
GI50 [6]: 15.1 µM
TGI [6]: 42.7 µM
CC50 [6, 26]: > 100 µM
GI50 [7]: 16.9 µM
TGI [7]: 47.6 µM
CC50 [7, 26]: > 100 µM
GI50 [8]: 18.1 µM
TGI [8]: 87.1 µM
CC50 [8, 26]: > 100 µM
GI50 [9]: 25.5 µM
TGI [9]: > 100 µM
CC50 [9, 26]: > 100 µM
GI50 [10]: 13.5 µM
TGI [10]: 32.2 µM
CC50 [10, 26]: 77 µM
GI50 [11]: 23.9 µM
TGI [11]: > 100 µM
CC50 [11, 26]: > 100 µM
GI50 [12]: 25 µM
TGI [12]: 76 µM
CC50 [12, 26]: > 100 µM
GI50 [13]: 39.7 µM
TGI [13]: > 100 µM
CC50 [13, 26]: > 100 µM
GI50 [14]: 16.4 µM
TGI [14]: > 100 µM
CC50 [14, 26]: > 100 µM
GI50 [15]: 22.3 µM
TGI [15]: > 100 µM
CC50 [15, 26]: > 100 µM
GI50 [16]: 2.72 µM
TGI [16]: > 100 µM
CC50 [16, 26]: > 100 µM
GI50 [17]: 24.4 µM
TGI [17]: 69.8 µM
CC50 [17, 26]: > 100 µM
GI50 [18]: 13.5 µM
TGI [18]: 30.7 µM
CC50 [18, 26]: 70.1 µM
GI50 [19]: 22.4 µM
TGI [19]: > 100 µM
CC50 [19, 26]: > 100 µM
GI50 [20]: 28.4 µM
TGI [20]: > 100 µM
CC50 [20, 26]: > 100 µM
GI50 [21]: 3.52 µM
TGI [21]: 20.5 µM
CC50 [21, 26]: > 100 µM
GI50 [22]: 6.85 µM
TGI [22]: 27.6 µM
CC50 [22, 26]: 90.1 µM
GI50 [23]: 21.7 µM
TGI [23]: > 100 µM
CC50 [23, 26]: > 100 µM
GI50 [24]: 24 µM
TGI [24]: > 100 µM
CC50 [24, 26]: > 100 µM
GI50 [25]: 19.2 µM
TGI [25]: > 100 µM
CC50 [25, 26]: > 100 µM
